Data on six molecules can be found in ChEMBL document CHEMBL4725436, “Gibberellin JRA-003: A Selective Inhibitor of Nuclear Translocation of IKKα” (ACS Med Chem Lett, 2020).

In one test the test system is SUD4. As to the kind of experiment: Cytotoxicity against human SU-DHL-4 cells assessed as reduction in cell viability measured after 24 hrs by CellTiter-Glo luminescent assay. The test is classed as functional, cell-based. The conditions noted are these: SU-DHL-4, 24 h. The gist of the method:
(§1)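 High-throughput viability screen of test agents across a panel of 22 cancerous and noncancerous human cell lines. Viability was read by CellTiter-Glo luminescence.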

A short description of test [1]: Inhibition of IKKalpha/IKKbeta in human HEK293T cells transfected with firefly luciferase gene assessed as inhibition of TNF-alpha-stimulated NF-kappaB signalling preincubated for 1 hr followed by TNF alpha stimulation measured after 3 hrs by luciferase reporter gene assay. The test is classed as cell-based. Conditions: HEK-293T. The essentials:
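Commercial NF-κB-driven luciferase reporter assay in HEK 293T cells stimulated with TNFα. EC50 was derived from the luminescence readout.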
(Reporter assays use an easily measured gene product as a stand-in for the process of interest.)

The subject of another test is HCC1599. Nature of the test: Cytotoxicity against human HCC1599 cells assessed as reduction in cell viability measured after 24 hrs by CellTiter-Glo luminescent assay. Format: functional, cell-based. The conditions noted are these: HCC1599, 24 h. The gist of the method: as §1
For orientation: ATP-based viability assays read luminescence as a measure of living cells.

Test [2] is described as follows: Cytotoxicity against human Hs895SK cells assessed as reduction in cell viability measured after 24 hrs by CellTiter-Glo luminescent assay. Format: cell-based. Conditions: Hs 895.Sk. The gist of the method: as §1
The test system of a further test is PSN1. As to the kind of experiment: Cytotoxicity against human PSN1 cells assessed as reduction in cell viability measured after 24 hrs by CellTiter-Glo luminescent assay. Format: functional, cell-based. Conditions: PSN1, 24 h. The essentials: as §1
A further test has as its system HEK-293T. Nature of the test: Cytotoxicity against human HEK293T cells assessed as reduction in cell viability measured after 24 hrs by CellTiter-Glo luminescent assay. Format: cell-based. The gist of the method:
as §1

The next test deals with RCK8. Nature of the test: Cytotoxicity against human RC-K8 cells assessed as reduction in cell viability measured after 24 hrs by CellTiter-Glo luminescent assay. Conditions: RCK8, 24 h. The test is classed as functional, cell-based. The essentials:
as §1

The subject of the next test is Hs-578T. As to the kind of experiment: Cytotoxicity against human Hs-578T cells assessed as reduction in cell viability measured after 24 hrs by CellTiter-Glo luminescent assay. Format: functional, cell-based. The gist of the method:
as §1

Test [3] in a line: Cytotoxicity against human Hs888Lu cells assessed as reduction in cell viability measured after 24 hrs by CellTiter-Glo luminescent assay. Format: cell-based. The gist of the method: as §1
Another test relates to CA46. As to the kind of experiment: Cytotoxicity against human CA46 cells assessed as reduction in cell viability measured after 24 hrs by CellTiter-Glo luminescent assay. Format: functional, cell-based. The conditions noted are these: CA46, 24 h. The gist of the method:
as §1

A further test concerns NCI-H446. Nature of the test: Cytotoxicity against human NCI-H446 cells assessed as reduction in cell viability measured after 24 hrs by CellTiter-Glo luminescent assay. The test is classed as functional, cell-based. Conditions: NCI-H446, 24 h. The gist of the method:
as §1

Test [4] is described as follows: Cytotoxicity against human Hs895T cells assessed as reduction in cell viability measured after 24 hrs by CellTiter-Glo luminescent assay. Format: functional, cell-based. The essentials: as §1
A short description of test [5]: Cytotoxicity against human Hs578Bst cells assessed as reduction in cell viability measured after 24 hrs by CellTiter-Glo luminescent assay. Format: cell-based. The gist of the method:
as §1

SMILES strings stand for the structures. Bounds are passed on as bounds.

Usually IC50 stands for the point on the concentration scale where inhibition reaches its midpoint. One may read the EC50 as the concentration at which the effect is half-maximal. Consider `COC(=O)/C=C/Oc1ccc2c(c1C)[C@H](C(=O)OC)[C@@]13CC(=O)[C@@](C)(CC[C@@H]21)C3`, for which the IC50 (in the test on SUD4; with HCC1599; in [2]; with PSN1; with HEK-293T; with RCK8) was above 10 µM each time. The IC50 (with Hs-578T; in [3]; in the test on CA46; in the test with NCI-H446; in test [4]; in test [5]) was above 10 µM each time. Moreover, the EC50 in test [1] is above 100 µM.

As to `C=C1[C@@H](O)[C@]23C[C@@]1(O)CC[C@H]2[C@@]12C=C[C@H](O)[C@@](C)(C(=O)O1)[C@H]2[C@@H]3C(=O)OC`, the IC50 (with SUD4; with HCC1599; in [2]; with PSN1; in the test on HEK-293T; with RCK8) was above 10 µM each time. The IC50 (in the test with Hs-578T; in test [3]; with CA46; in the test on NCI-H446; in test [4]; in test [5]) was above 10 µM throughout. Also, in test [1], the EC50 is above 100 µM.

Take `COC(=O)[C@H]1c2c(C)cccc2[C@H]2CC[C@@]3(C)C[C@]21CC3=O`: the IC50 (in the test with SUD4; in the test on HCC1599; in [2]; in the test on PSN1; in the test with HEK-293T; with RCK8) was above 10 µM throughout. In addition, the IC50 (with Hs-578T; in test [3]; in the test with CA46; with NCI-H446; in test [4]; in test [5]) was above 10 µM each time. The EC50 in test [1] is above 100 µM.

In the case of `C=C1[C@@H](O)[C@]23C[C@@]1(O)CC[C@@H]2c1cccc(C)c1[C@@H]3C(=O)OC`, the IC50 (in the test on SUD4; in the test with HCC1599; in test [2]; with PSN1; in the test on HEK-293T; with RCK8) was above 10 µM in each case. Also, the IC50 (in the test with Hs-578T; in [3]; in the test on CA46; with NCI-H446; in test [4]; in [5]) was above 10 µM each time. Further, the EC50 in [1] is above 100 µM.

In the case of `C=C1C[C@]23C[C@@]1(O)CC[C@H]2c1cc2c(C(=O)OC)coc2c(C)c1[C@@H]3C(=O)OC`, the IC50 (in the test with SUD4; with HCC1599; in [2]; in the test with PSN1; with HEK-293T; in the test with RCK8) was above 10 µM each time. The IC50 (with Hs-578T; in test [3]; with CA46; with NCI-H446; in test [4]; in [5]) was above 10 µM each time. The concentration giving a half-maximal response (EC50) in test [1] is above 100 µM.

As for `COC(=O)[C@H]1c2c(C)cccc2[C@@H]2CC[C@@]3(C)C[C@]21CC3=O`, the IC50 (in the test with SUD4; with HCC1599; in test [2]; in the test on PSN1; in the test with HEK-293T; in the test with RCK8) was above 10 µM each time. Moreover, the IC50 (in the test on Hs-578T; in [3]; in the test on CA46; in the test on NCI-H446; in [4]; in test [5]) was above 10 µM each time. Also, the EC50 in [1] is above 100 µM.
